# According to ChEMBL document CHEMBL2346664, “Synthesis, characterization and in vitro anticancer evaluation of novel 1,2,4-triazolin-3-one derivatives” (2013):
# Legend:
# Format in all cases: functional
# [1] = test system: SF-268; assay: Growth inhibition of human SF268 cells assessed as cell growth at 10 '-5 M after 48 hrs by sulforhodamine B assay; conditions: SF-268, 48 h, read-out: Activity
# [2] = test system: NCI-H23; assay: Growth inhibition of human NCI-H23 cells assessed as cell growth at 10 '-5 M after 48 hrs by sulforhodamine B assay; conditions: NCI-H23, 48 h, read-out: Activity
# [3] = test system: UACC-62; assay: Growth inhibition of human UACC62 cells assessed as cell growth at 10 '-6 M after 48 hrs by sulforhodamine B assay; conditions: UACC-62, 48 h, read-out: Activity
# [4] = test system: LOX IMVI; assay: Growth inhibition of human LOXIMVI cells assessed as cell growth at 10 '-6 M after 48 hrs by sulforhodamine B assay; conditions: read-out: Activity
# [5] = test system: RPMI-8226; assay: Growth inhibition of human RPMI8226 cells assessed as growth inhibition at 10 uM after 48 hrs by sulforhodamine B assay; conditions: RPMI-8226, 48 h, read-out: GI
# [6] = test system: SF-295; assay: Growth inhibition of human SF295 cells assessed as cell growth at 10 '-6 M after 48 hrs by sulforhodamine B assay; conditions: SF-295, 48 h, read-out: Activity
# [7] = test system: KM12; assay: Growth inhibition of human KM12 cells assessed as cell growth at 10 '-6 M after 48 hrs by sulforhodamine B assay; conditions: KM12, 48 h, read-out: Activity
# [8] = Growth inhibition of human HCC2998 cells assessed as cell growth at 10 '-6 M after 48 hrs by sulforhodamine B assay; conditions: HCC 2998, 48 h, read-out: Activity
# [9] = test system: MOLT-4; assay: Growth inhibition of human MOLT4 cells assessed as cell growth at 10 '-6 M after 48 hrs by sulforhodamine B assay; conditions: MOLT-4, 48 h, read-out: Activity
# [10] = test system: DU-145; assay: Growth inhibition of human DU145 cells assessed as cell growth at 10 '-7 M after 48 hrs by sulforhodamine B assay; conditions: DU-145, 48 h, read-out: Activity
# [11] = test system: RXF 393; assay: Growth inhibition of human RXF393 cells assessed as cell growth at 10 '-7 M after 48 hrs by sulforhodamine B assay; conditions: RXF 393, 48 h, read-out: Activity
# [12] = test system: SK-OV-3; assay: Growth inhibition of human SKOV3 cells assessed as cell growth at 10 '-7 M after 48 hrs by sulforhodamine B assay; conditions: SK-OV-3, 48 h, read-out: Activity
# [13] = test system: UACC-257; assay: Growth inhibition of human UACC257 cells assessed as cell growth at 10 '-7 M after 48 hrs by sulforhodamine B assay; conditions: UACC-257, 48 h, read-out: Activity
# [14] = test system: SK-MEL-28; assay: Growth inhibition of human SK-MEL-28 cells assessed as cell growth at 10 '-7 M after 48 hrs by sulforhodamine B assay; conditions: SK-MEL-28, 48 h, read-out: Activity
# [15] = test system: SF-295; assay: Growth inhibition of human SF295 cells assessed as cell growth at 10 '-7 M after 48 hrs by sulforhodamine B assay; conditions: SF-295, 48 h, read-out: Activity
# [16] = test system: A498; assay: Growth inhibition of human A498 cells assessed as cell growth at 10 '-4 M after 48 hrs by sulforhodamine B assay; conditions: A498, 48 h, read-out: Activity
# In short: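 Percent growth at each of the five concentrations of the 48 h continuous-exposure NCI SRB screen. Drug stocks were in DMSO at 400× the top final concentration and diluted in medium with gentamicin. Growth was calculated as [(Ti-Tz)/(C-Tz)]×100 when Ti ≥ Tz, or [(Ti-Tz)/Tz]×100 when Ti < Tz. Tz plates were fixed at drug addition; untreated wells served as control. Absorbance was read at 515 nm.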
# [17] = Growth inhibition of human NCI-ADR-RES cells assessed as cell growth at 10 '-4 M after 48 hrs by sulforhodamine B assay; conditions: read-out: Activity
# [18] = test system: OVCAR-3; assay: Growth inhibition of human OVCAR3 cells assessed as cell growth at 10 '-4 M after 48 hrs by sulforhodamine B assay; conditions: OVCAR-3, 48 h, read-out: Activity
# [19] = test system: KM12; assay: Growth inhibition of human KM12 cells assessed as cell growth at 10 '-4 M after 48 hrs by sulforhodamine B assay; conditions: KM12, 48 h, read-out: Activity
# [20] = test system: DU-145; assay: Growth inhibition of human DU145 cells after 48 hrs by sulforhodamine B assay; conditions: DU-145, 48 h
# In short: (§1)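 NCI 60-cell-line five-dose screen. Cells were plated at 5,000–40,000/well by doubling time and grown 24 h at 37 °C, 5% CO2. Time-zero plates were TCA-fixed. Drug from DMSO stock was tested at 0.01, 0.1, 1, 10 and 100 µM final for 48 h continuous exposure. Read-out was SRB at 515 nm. GI50 is the concentration giving 50% reduction in net protein increase versus untreated control.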
# [21] = test system: ACHN; assay: Growth inhibition of human ACHN cells after 48 hrs by sulforhodamine B assay
# In short: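 NCI 60-cell-line five-dose screen at 0.01, 0.1, 1, 10 and 100 µM final. Cells were plated at 5,000–40,000/well and grown 24 h at 37 °C, 5% CO2, then exposed to drug continuously for 48 h. Adherent cells were fixed with cold TCA (10% final) and stained with SRB; absorbance read at 515 nm. GI50 is the concentration where [(Ti-Tz)/(C-Tz)]×100 = 50, with Tz plates fixed at drug addition.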
# [22] = test system: RXF 393; assay: Growth inhibition of human RXF393 cells assessed as cell growth at 10 '-5 M after 48 hrs by sulforhodamine B assay; conditions: RXF 393, 48 h, read-out: Activity
# [23] = test system: MDA-MB-435; assay: Growth inhibition of human MDA-MB-435 cells after 48 hrs by sulforhodamine B assay; conditions: MDA-MB-435, 48 h; in short: as §1
# [24] = test system: HT-29; assay: Growth inhibition of human HT-29 cells after 48 hrs by sulforhodamine B assay; conditions: HT-29, 48 h; in short: as §1
# [25] = test system: TK-10; assay: Growth inhibition of human TK10 cells assessed as growth inhibition at 10 uM after 48 hrs by sulforhodamine B assay; conditions: TK-10, 48 h, read-out: GI
# [26] = test system: RXF 393; assay: Growth inhibition of human RXF393 cells assessed as growth inhibition at 10 uM after 48 hrs by sulforhodamine B assay; conditions: RXF 393, 48 h, read-out: GI
# [27] = Growth inhibition of human EKVX cells assessed as cell growth at 10 '-7 M after 48 hrs by sulforhodamine B assay; conditions: read-out: Activity
# [28] = test system: MCF7; assay: Growth inhibition of human MCF7 cells assessed as cell growth at 10 '-8 M after 48 hrs by sulforhodamine B assay; conditions: MCF7, 48 h, read-out: Activity
# [29] = test system: SK-MEL-28; assay: Growth inhibition of human SK-MEL-28 cells assessed as cell growth at 10 '-5 M after 48 hrs by sulforhodamine B assay; conditions: SK-MEL-28, 48 h, read-out: Activity
# [30] = test system: SK-MEL-28; assay: Growth inhibition of human SK-MEL-28 cells assessed as cell growth at 10 '-8 M after 48 hrs by sulforhodamine B assay; conditions: SK-MEL-28, 48 h, read-out: Activity
# [31] = read-out: LD50 (the source's name)
smiles,measurement,setting,value
Cc1cc(=O)oc2cc(OCCn3c(C)nn(-c4ccc(Cl)cc4)c3=O)ccc12,growth at 10 µM,[1],52%
same,growth at 10 µM,[2],32%
same,growth at 1 µM,[3],61%
same,growth at 1 µM,[4],74%
same,inhibition of growth at 10 µM,[5],69%
same,growth at 1 µM,[6],74%
same,growth at 1 µM,[7],58%
same,growth at 1 µM,[8],76%
same,growth at 1 µM,[9],100%
same,growth at 0.1 µM,[10],108%
same,growth at 0.1 µM,[11],90%
same,growth at 0.1 µM,[12],103%
same,growth at 0.1 µM,[13],101%
same,growth at 0.1 µM,[14],87%
same,growth at 0.1 µM,[15],85%
same,growth at 100 µM,[16],-8%
same,growth at 100 µM,[17],2%
same,growth at 100 µM,[18],-29%
same,growth at 100 µM,[19],12%
same,GI50,[20],3900 nM
same,TGI,[20],> 1000 nM
same,CC50,[20]; [31],> 1000 nM
same,GI50,[21],5590 nM
same,TGI,[21],> 1000 nM
same,CC50,[21]; [31],> 1000 nM
same,growth at 10 µM,[22],18%
same,GI50,[23],2690 nM
same,TGI,[23],8370 nM
same,CC50,[23]; [31],> 1000 nM
same,GI50,[24],3820 nM
same,TGI,[24],> 1000 nM
same,CC50,[24]; [31],> 1000 nM
same,inhibition of growth at 10 µM,[25],40.4%
same,inhibition of growth at 10 µM,[26],62.6%
same,growth at 0.1 µM,[27],90%
same,growth at 0.01 µM,[28],98%
same,growth at 10 µM,[29],33%
same,growth at 0.01 µM,[30],105%
